Pemphigus Ab inh: inhibitors of pemphigus antibody binding to human desmoglein-3 | P32926 | DSG3-coupled beads, scFv-anti-DSG3-GFP binding, flow cytometry; stronger effect = lower value | binding (percent of control), % at 10 µM | hit rate 0.48% among 310,000 | AID 588358;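 active = binding more than 3 SD below its plate's average and above zero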
ALR inh: inhibitors of human sulfhydryl oxidase ALR; purified ALR, DTT oxidation, H2O2 HRP-luminol luminescence; inhibition, % (no concentration beside the values); hit rate 3.8% among 290,000; AID 485317;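 active = mean replicate inhibition above about 79%, with every replicate also reaching it, limit read from the data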
Target sequence (P55789 whole entry, looked up): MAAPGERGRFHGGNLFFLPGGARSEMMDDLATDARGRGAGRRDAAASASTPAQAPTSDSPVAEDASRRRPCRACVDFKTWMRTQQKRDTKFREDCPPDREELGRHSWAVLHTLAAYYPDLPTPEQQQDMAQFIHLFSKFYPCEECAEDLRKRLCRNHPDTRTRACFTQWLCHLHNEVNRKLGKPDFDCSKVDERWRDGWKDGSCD
Arrestin-AP2 inh: inhibitors of human beta-arrestin and AP2 interaction | FITC-arrestin peptide / GST-AP2 beads, flow cytometry; AP2 beta2 appendage carries R879A mutation | inhibition, % at 10 µM | hit rate 0.31% among 340,000 | AID 504490;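 active = inhibition above a set limit, near 3 SD of compounds lacking own fluorescence, cut at about 54% in these data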;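 note: plate controls were DMSO wells for no effect and 5 µM unlabelled arrestin peptide for full effect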
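system = GST-tagged AP2 beta2-adaptin appendage (R879A) on 4 µm glutathione beads | reagent = FITC-labelled arrestin peptide probe, 50 nM final | schedule = compound with beads 12 min RT, then probe 1 h RT | signal = HyperCyt-sampled flow cytometry, FL1 channel, ex 488/em 535 nm | read-out = percent response from loss of bead-bound FITC fluorescence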
PolyA inhibitor: yeast polyadenylation inhibition; AID 1875; activity score, % at 12 µM; hit rate 0.02% among 300,000; S. cerevisiae SKY197-pL101 polyadenylation reporter, beta-gal luminescence; efflux-impaired pdr1/pdr3 knockout yeast; score 100 = 6 SD above DMSO;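 active = lowest replicate activity score at least 50, where 100 means six control SD above control mean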;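 note: yeast exposed to compound for 9 h at 30 °C; higher score means more reporter readthrough which indicates perturbed polyadenylation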
NALP1 yeast inh: NALP1 inhibition; S. cerevisiae NALP1/ASC/caspase-1 growth, X-gal OD620, 72 h; inhibition, % at 10 µM; hit rate 0.61% among 280,000; AID 2071; in the data active = inhibition mostly above about 24%, no sharp cut-off; inactive = mostly below about 32%
NLRP3 yeast inh: NALP3 inhibition in yeast; Yeast reconstituted NLRP3/ASC/caspase-1, beta-gal luminescence, 24 h; inhibition, % at 10 µM; hit rate 0.39% among 330,000;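 active = inhibition of 50% or more; inactive = inhibition below 50%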;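 note: plate controls were induced DMSO wells for no effect and uninduced yeast grown without galactose for full effect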
* marks the source's active call; other numbers are inactive results; nt = not tested or not shown; ! = a repeat was not active. Sampled rows, rich in hits. Any-hit rate of the full collection: about 4.6%.

SMILES | Pemphigus Ab inh | ALR inh | Arrestin-AP2 inh | PolyA inhibitor | NALP1 yeast inh | NLRP3 yeast inh
O=C(N/N=C/c1ccc(F)cc1)c1ccccc1 | 96.8 | -4.0 | 13.6 | 0.4 | 31.9* | -0.5
CCCSCCCNC(=O)CN1C(=O)COc2ccc(S(=O)(=O)N3CCCC3)cc21 | 100.0 | -22.2 | 3.6 | -29.1 | 6.7 | 5.6
CCCCCOc1ccc(/C(C)=N/NC2=NCCN2)cc1 | 131.8 | -23.6 | 8.7 | -2.5 | 17.2 | 2.7
O=C(C(=O)N1CCN(c2ccccc2F)CC1)c1cn(CC(=O)N2CCCC2)c2ccccc12 | 94.2 | nt | nt | nt | nt | nt
Cc1ccccc1C(=O)c1cccn1CC(=O)NCCCN1CCc2ccccc2C1 | 96.5 | -38.7 | -4.3 | -7.2 | -10.5 | 11.9
CN(c1ccccc1C(=O)NC1CC2CCC1C2)S(=O)(=O)c1ccccc1 (stereo not given) | 37.5* | -2.7 | 9.4 | 1.6 | 6.9 | 6.2
Cc1ccc(C)c(NCc2ccccc2CO)c1 | 97.8 | nt | 0.2 | 10.6 | -1.6 | 4.4
Nc1cc(N)cc(-c2nc3ccccc3[nH]2)c1 | 103.6 | 20.0 | -8.7 | nt | 39.1 | 13.6
CCOc1ccc(N2CC(C(=O)NNC(=O)c3ccc(Br)cc3)CC2=O)cc1 (stereo not given) | 111.1 | -11.9 | 15.4 | 9.4 | nt | 19.3
O=c1c(O[C@@H]2O[C@H](CO)[C@@H](O)[C@H](O)[C@H]2O)c(-c2ccc(O)c(O)c2)oc2cc(O)cc(O)c12 | nt | nt | nt | -20.6 | -9.7 | 23.2
O=c1c(O[C@@H]2O[C@H](CO)[C@@H](O)[C@H](O)[C@H]2O)c(-c2ccc(O)cc2)oc2cc(O)cc(O)c12 | 104.8 | 94.1* | 3.9 | nt | nt | 20.1
CC(=O)N1CCN=C1SCc1cccc(Cl)c1 | 96.2 | 99.6* | 28.3 | 4.7 | 19.8 | 27.4
Cc1ccc2nc(-c3cc(N)cc(N)c3)oc2c1 | 101.7 | -3.0 | -5.7 | -4.3 | 12.5 | 12.5
Cc1ccc(NP(=O)(c2ccc(N(C)C)cc2NC(=O)c2cccs2)N2CCOCC2)cc1Cl (stereo not given) | 85.3* | -12.3 | -7.9 | 14.6 | 24.5 | 18.0
COc1ccc(-c2c(C#N)c(SCC(=O)Nc3ccccc3)nc3c2CCCC3)cc1 | 110.8 | -2.7 | 0.1 | 4.5 | nt | 12.8
COc1ccc(N2CCN(C(=O)C34CCC(C)(C(=O)C3)C4(C)C)CC2)cc1 (stereo not given) | 97.8 | 43.9 | 7.0 | -14.2 | 5.5 | 5.9
COCCN=c1scc(-c2ccccc2)n1/N=C/c1c[nH]c2ccccc12 | 101.1 | 24.8 | 17.5 | -5.3 | 8.1 | -4.4
O=C(CNC1CCCC1)Nc1ccc(N2CCCCCC2)cc1 | 103.2 | nt | 22.3 | 9.2 | 29.7* | 29.3
O=C1CSc2ccc(C(=O)N3CCCCC3)cc2N1 | 97.3 | nt | nt | nt | nt | nt
O=C1c2cc(O)c(O)cc2S(=O)(=O)C1c1ccccc1 (stereo not given) | 100.0 | 99.0* | -0.6 | -13.1 | nt | 13.4
COc1ccc(NCN2C(=O)C3C4C=CC(C4)C3C2=O)cc1 (stereo not given) | 99.3 | 73.0 | -3.6 | 18.5 | -10.2 | 13.6
CC1=NOC(=O)/C1=C\c1ccc(-c2ccccc2Br)o1 | 86.6 | nt | -7.5 | -30.9 | -0.3 | nt
O=C1C=CCC(/C=C/c2ccccc2)O1 (stereo not given) | nt | 2.9 | nt | -7.7 | 46.6* | 25.2
Cc1cc(C)c(NS(=O)(=O)c2ccccc2)c(C)n1 | 110.0 | nt | nt | nt | nt | nt
CCCN(CC(=O)Nc1ccccc1OC)C(=O)c1ccc(S(=O)(=O)Nc2ccccc2)cc1 | 88.6 | 0.3 | 15.9 | -0.1 | nt | 2.7
SMILES | Pemphigus Ab inh | ALR inh | Arrestin-AP2 inh | PolyA inhibitor | NALP1 yeast inh | NLRP3 yeast inh
S=C(Nc1nc2c(s1)CCCC2)NC1CC1 | nt | 85.9* | -5.8 | 9.3 | 13.6 | 7.0
O=C(CSCc1ccco1)c1cccs1 | 108.7 | 99.0* | -27.7 | -2.3 | -23.7 | -57.6
COc1ccc(/C=N/NC(=O)c2ccccc2O)cc1Cn1cc(Cl)cn1 | 97.2 | 79.5* | 6.5 | -2.4 | 0.7 | 23.2
CCn1c(SCC(=O)c2ccccc2)nnc1-c1ccoc1C | 104.1 | 84.1* | 1.4 | -7.7 | -7.2 | 18.6
Cc1nc2cc(CO)ccc2n1C | 93.5 | -1.7 | -13.0 | 9.0 | 43.3 | -5.9
C/C(=N\Nc1ccc(C(=O)O)cc1)c1ccc(Cl)s1 | 97.7 | nt | -2.5 | -7.7 | -2.0 | 6.6
Nc1ccc(-c2nc3ccc(N)cc3[nH]2)cc1 | 89.5 | 98.5* | 8.2 | 6.5 | -11.2 | 19.3
N#Cc1ccsc1NC(=O)CN1CCN(c2ccc(O)cc2)CC1 | 100.6 | 99.4* | -4.2 | 1.3 | nt | 6.8
CNCCCC12CCC(c3ccccc31)c1ccccc12 | 98.5 | -27.4 | -6.4 | -13.1 | 28.7*! | 36.3
COc1ccc(C(=S)Nc2ccc(N(C)C)cc2)cc1 | 95.3 | 99.2* | 26.9 | -9.5 | -19.6 | 5.2
Nc1ccccc1C(=O)NNc1c2ccccc2nc2ccccc12 | 96.6 | 98.2* | 0.0 | 22.6 | 21.7 | 20.8
CC(C)(C)CN1CCC(n2nccc2NC(=O)c2ccccc2Cl)CC1 | 101.2 | -2.5 | 2.8 | -14.4 | 2.4 | 18.2
CCCC(NC(=O)C(C)Sc1nnnn1C1CC1)c1ccccc1 (stereo not given) | 94.6 | -1.5 | -8.3 | nt | nt | 9.5
CCC(C)(c1nnnn1-c1c(C)cccc1C)N(N=O)c1ccccc1Cl (stereo not given) | 107.8 | -49.9 | -0.5 | nt | 18.6 | nt
CSc1ccc(NC(=O)NN(c2ccccc2)C2CCS(=O)(=O)C2)cc1 (stereo not given) | 102.4 | nt | nt | nt | nt | nt
COc1ccc(NC2CCCN(C(=O)COc3ccc(C)cc3)C2)cc1 (stereo not given) | 103.9 | 90.2* | 2.6 | -10.7 | 7.6 | 30.8
O=C(/C=C/c1cccs1)Nc1sc2c(c1C(=O)O)CCCC2 | 97.0 | 88.2* | -7.9 | 32.5 | -2.3 | 11.5
O=C(CCC(=O)N1CCN(c2cccc(Cl)c2)CC1)c1cccs1 | 96.5 | 38.4 | 33.5 | -2.6 | nt | 8.3
CN(C)c1ccc(NC(=O)CCN2C(=O)c3cccc([N+](=O)[O-])c3C2=O)cc1 | 120.5 | 99.7* | 0.9 | -0.4 | 6.9 | 14.2
C[C@H]1[C@H](C)CC[C@]2(C(=O)O)CC[C@]3(C)C(=CC[C@@H]4[C@@]5(C)C[C@@H](O)[C@H](O)C(C)(C)[C@@H]5CC[C@]43C)[C@H]12 | 84.9* | -6.4 | 5.3 | 0.4 | 26.4 | -1.3
CC(C)Cc1cc(C(=O)Nc2ccc(F)cc2F)no1 | 104.3 | -23.0 | 5.1 | -7.4 | 32.8 | 14.4
O=C(NCCc1ccccc1F)C1CC(=O)N(c2ccc3c(c2)OCCO3)C1 (stereo not given) | 101.4 | nt | nt | nt | nt | nt
Cc1ccc(OCCCCNC2CCCC(C)C2C)c(C)c1 (stereo not given) | 102.9 | -3.2 | 6.9 | -33.8 | 30.4* | 36.8
Cc1nc2c(cc1C(=O)N/N=C/c1ccc([N+](=O)[O-])cc1)c(=O)n(C)c(=O)n2C | -7.8* | nt | 3.6 | 5.6 | 27.4 | 7.5
CN(c1ccccc1)c1ccc(/C=C/[N+](=O)[O-])cc1 | 186.8 | nt | 17.5 | -15.5 | 93.6 | nt
